The record followed here is the RNAGym collection of RNA variant scans (doi:10.1126/science.aae0568).

Sequences and labels used below:
B1: tRNA (parent)
chain: GUUCCGUUGGCGUAAUGGUAACGCGUCUCCCUCCUAAGGAGAAGACUGCGGGUUCGAGUCCCGUACGGAACG

This sample holds only a part of the variants without activity. A value given as a limit tells only on which side of the number the result lay.

The series covers variants of B1. The series can be described thus: yeast fitness relative to wild type (ratio to wild type); higher = fitter; tRNA-Arg(CCU), competitive growth, 37 C, YPD. A digest of the protocol: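 Gene amplicons from the start population and from each of six end populations were read by 100-nucleotide paired-end sequencing. Those end populations came from pooled Saccharomyces cerevisiae strains carrying tRNA-Arg(CCU) gene variants at the native locus, competed in YPD at 37°C for 24 hours. Fitness relative to wild type was worked out from changes in genotype frequencies. Genotypes needed ≥ 100 starting reads, and estimates < 0.5 were set to 0.5.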
As for U2A U19G C29G, the yeast fitness is at most 0.5. For U2C C24G C33G U53C C55U A70G the value was at most 0.5. For U2A U28C the value was 0.835; for U2G A20G C33U G39A A65G, at most 0.5; for U2C C4U G25C C29U G68A, at most 0.5. For U2C A36U A65C the value was at most 0.5; for U2C C29U A37G C66U, 0.578; for U2C C55G G56C A69U, at most 0.5. With U2C C34G U59A, the yeast fitness is at most 0.5.

U2C G17A A43C C49U U54A G56C A65U A70C: the yeast fitness was at most 0.5.

U2C C31G U35A: the yeast fitness is at most 0.5. For U2C C29A A57C the value was at most 0.5; for U2C U47A, 0.982; for U2C U54A, 0.612. For U2C G23A G38A G56C C61U G67A the value was at most 0.5; for U2C A14U G18C C33G G52A, at most 0.5. For U2C G9U A20C A57G A65C the value was at most 0.5; for U2G A20C G38A, at most 0.5. As for U2C C46U U59C, the yeast fitness was determined as 0.705. As for U2C C5U A40U G50A, the yeast fitness was at most 0.5. For U2G A20G C46A the value was 0.618; for U2C G18A A36C A45U C49G, at most 0.5; for U2C C34A, 0.77. For U2C C29U G56A the value was 0.625; for U2C G25A A42U A65C G67U, 0.578. As for U2C G6C G25A A36C, the yeast fitness is at most 0.5.

As to U2C C5A, the yeast fitness is 0.845.

Regarding U2C C11A, the yeast fitness is at most 0.5.

Consider U2C G12A G18C C33U, for which the yeast fitness came to 0.561. For the variant U2C G44C, the yeast fitness is 0.846. For U2C G44A the value was 0.86. For U2C U19C U59A the value was 0.582. The value for U2C A40U G50A was 0.571; that for U2C C30G C33A was at most 0.5. For the variant U2C A14G G18A C33U C34U G39C, the yeast fitness was at most 0.5. The value for U2C C24G C46U was at most 0.5; that for U2C G12A G18C C33U C55U was at most 0.5; that for U2C A40C G52C G67A was 0.56. The value for U2C C4U C46U G50U C55U was at most 0.5; that for U2C C11U U59A was 0.586. For U2C U19C U54A A69C the value was at most 0.5; for U2C U3C G25C C27G, at most 0.5. In the case of U2C G44A C46U A69C, the yeast fitness was determined as 0.784. The value for U2G was 0.994; that for U2C was 1; that for U2C C55A A57C G67C G68A was 0.575. The value for U2C A40G U54A was at most 0.5.

As for U2G A14U, the yeast fitness stood at 0.502. Regarding U2C U32A A65G, the yeast fitness was at most 0.5. With U2C G10A G12A G18C C33U A69C, the yeast fitness was at most 0.5. The value for U2C U16G was 0.96; that for U2C U3C C34U was 0.571; that for U2C G12A U19C A21U G58C was 0.603.

As for U2C G12A A36U C62G, the yeast fitness is at most 0.5. The value for U2A U26C C33G A42C C49G G58C C62G was at most 0.5. The value for U2C C11A G12A U35G U59A was at most 0.5. In the case of U2C G67U, the yeast fitness was determined as 0.81. For U2C C27U A43G the value was 0.593; for U2C C29A G63A, at most 0.5. The value for U2C G50A U54A G67A was at most 0.5; that for U2C U47A A70G was 1.15. For U2A U19G A70U the value was 0.68; for U2C U64G C66A, at most 0.5.

Regarding U2C G12C A14G C29U U59G G63C, the yeast fitness was at most 0.5. For U2C C31G G58C G67C the value was 0.53; for U2C A57G C66G, at most 0.5.

Regarding U2C G38A, the yeast fitness was found to be 0.901. For U2C G18C A21G the value was 0.569; for U2C C24G C61G, at most 0.5; for U2C C55A, 0.7. Take U2C U13A C61U: the yeast fitness is at most 0.5. The value for U2C U3C A21C C24A A65C was at most 0.5; that for U2C A43G was 0.887. The value for U2C U3A C31G U35A was at most 0.5. The value for U2C G23C C55G A69U was at most 0.5. As for U2C G48A C60U, the yeast fitness was at most 0.5. The value for U2A U32A A69C was 0.612. The value for U2C U3C C22U C34U was at most 0.5.

In the case of U2C C5U U54C, the yeast fitness was at most 0.5. The value for U2C C29U A37G A65G was at most 0.5; that for U2C C27G U28A C61U was at most 0.5. For U2C C11U G68A the value was 0.544; for U2C U7G U32A U59A, 0.501. The value for U2C U26C C61G G63A A69U was 0.56; that for U2C G48A was 0.928. As to U2C A15C C29U, the yeast fitness is at most 0.5. Take U2C C22U G38C C46U: the yeast fitness is at most 0.5. The value for U2G A14C A42C C49U A65C was at most 0.5; that for U2C A40C G52C was 0.528; that for U2C G18A U28C A42C G56C A65C was 0.61. For U2A U47A the value was 0.851.

Regarding U2C U7A C22A A36U A45U C60U C62U C66U, the yeast fitness stood at 0.541. On to U2C C11A C22G U54C G56A, for which the yeast fitness is at most 0.5.

For U2A U16G G18C, the yeast fitness came out at 0.614.

Regarding U2C C31G C55G, the yeast fitness was found to be 0.569. For U2C G56C the value was 0.727; for U2C C11A G41C C61A, at most 0.5. For U2G A15U the value was 0.75; for U2G A15G, 0.812; for U2C G25A G52A, at most 0.5. For U2A U26C C55U the value was at most 0.5. Consider U2C C24U C29U C30A, for which the yeast fitness turned out to be 0.59. For U2C U3C A45G C61A the value was at most 0.5; for U2C G6C C11G A15C G25C C27G C30G G38C, at most 0.5; for U2A U47A A65C, at most 0.5.

On to U2C A20U U28A, for which the yeast fitness is at most 0.5. The value for U2C A20U was 0.91; that for U2C G6C was 0.861; that for U2C C24G A42U G67A was at most 0.5.

As to U2C G23A G38A G56C C61U, the yeast fitness is at most 0.5. For U2A U19G A20U U64C the value was at most 0.5; for U2C C4U G25C C29U C66A, at most 0.5; for U2C C29A C31A A40U C49U, 0.554. For U2C A15U U16A the value was 0.62; for U2C U28A A43C A57C C62A, 0.572.

Turning to U2C C27U A36G, the yeast fitness was 0.575. For the variant U2C C27U A36C, the yeast fitness was at most 0.5. The value for U2C A20U C62U was 0.571; that for U2C G18A C24U was 0.529. U2C U13G C22U C60G A65G: the yeast fitness is at most 0.5.

For U2C C4A C34A A43G G52C C60G A65G, the yeast fitness was at most 0.5. As to U2C C11A C22G G41A A43C G51C, the yeast fitness is at most 0.5.

In the case of U2C A14U U47A C61G A70G, the yeast fitness is at most 0.5. Turning to U2C A14G C29A C33G C66A, the yeast fitness was at most 0.5.

Turning to U2G A20C G25A A69C, the yeast fitness was at most 0.5.

Consider U2C C27A C60G, for which the yeast fitness is at most 0.5.

Consider U2C C24U, for which the yeast fitness came to 0.952. For U2C C24A the value was 0.574; for U2G A14U C22G C30G G58A, at most 0.5; for U2C U32G, 0.674. The value for U2A U19A A20C G25A U26A was at most 0.5; that for U2C A14C U19A was 0.595; that for U2C U16A G38C G63A was 0.552. In the case of U2C G10C C11U C34A A37C C60A G67C, the yeast fitness came to 0.7.

With U2C G23C C31G C33U A42G G67U, the yeast fitness is at most 0.5. Consider U2C C4U C33A G41C C60U A65U A69U, for which the yeast fitness was at most 0.5. For the variant U2C G6A A57U C62U, the yeast fitness is at most 0.5. For the variant U2A U16G C66G G68C, the yeast fitness was at most 0.5. For U2C C33U C61G the value was at most 0.5; for U2C C4A C11U C29U G67A A70U, at most 0.5. The value for U2C G48C C49U U53C was at most 0.5.

Turning to U2C C4U, the yeast fitness stood at 0.969. For U2C C11A C22G G41A A43C G51C C66U G67U the value was 0.584; for U2C C11A C22G G41A A43C G51C C66U G67C, at most 0.5; for U2C G18C A21G C27A C30U G38A, at most 0.5.

Turning to U2C G18C G23C C33U G39A A43U C62A G63C, the yeast fitness turned out to be 0.851. On to U2C A14G G18A U32A A45C A69C, for which the yeast fitness is at most 0.5. The value for U2C U16A C49U A65C A69C was at most 0.5; that for U2C U28A G67A was at most 0.5. For U2C A20U U28A G67U, the yeast fitness is 0.579. The value for U2C U3G G18A A65U was at most 0.5; that for U2C A40U was 1.05; that for U2C G52C was 0.661. Consider U2C A15U C30G C55U, for which the yeast fitness stood at 0.666. As to U2C C46A, the yeast fitness was 0.942.

With U2C A15C C24A G41C G68A, the yeast fitness was at most 0.5.

U2C C61G A65U: the yeast fitness came out at 0.547. For U2C A15C U19C C22G U59C C60G the value was at most 0.5; for U2C U16A A40G G48A, at most 0.5. In the case of U2C U35A C55A C66A, the yeast fitness worked out at 0.521.

U2A U64C: the yeast fitness was 0.938. U2C C24A C66U: the yeast fitness came out at 0.61.

For the variant U2C C49U, the yeast fitness stood at 0.808. On to U2C U13C G38A, for which the yeast fitness was found to be 0.596. Take U2C C33U A42C U64C A70G: the yeast fitness is at most 0.5. The value for U2C U28A G52A was at most 0.5.

Regarding U2C C29U C66G G68A, the yeast fitness is at most 0.5.
